From ChEMBL document CHEMBL5029146, “Single Diastereomers of the Clinical Anticancer ProTide Agents NUC-1031 and NUC-3373 Preferentially Target Cancer Stem Cells In Vitro” (J Med Chem, 2021)
The source made the active and inactive calls. The calls are words filed in the database; no cut-off is given here.

What was measured:
KG-1a [1] = test: Cytotoxicity against human KG-1a cells assessed as reduction in leukemic stem cells fraction >= 0.25 uM measured after 48 hrs by FACS assay; assay type: functional, cell-based; details: dose microM >=0.25, time 48.0 hrs
BXPC-3 = test: Cytotoxicity against human BXPC-3 cells assessed as cell death incubated for 72 hrs by MTS assay; assay type: functional; details: read-out: LC50 (the source's name)
In short: (§1)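 Contracted MTS viability test (BxPC-3, MIA PaCa-2, HT-29, SW620), cells plated the day before dosing. 72 h exposure to 9 serial 3.16-fold dilutions, highest 198 μM, then MTS for 4 h at 37°C and absorbance read. Run in duplicate; LC50 (concentration giving 50% cell death) taken from curve fit as mean.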

LNCaP = test: Cytotoxicity against human LNCaP cells assessed as cell death incubated for 72 hrs by flow cytometry based Annexin V/7-AAD assay; assay type: functional; details: read-out: LC50 (the source's name)
In short: (§2)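 Cell suspensions from confluent flasks (10^5 cells per well) exposed 72 h at 37°C, humidified 5% CO2, to compound over experimentally set concentration ranges, with drug-free controls. Cells harvested by centrifugation, Annexin V/7-AAD flow cytometry. Triplicate experiments; LC50 by non-linear regression of sigmoidal dose-response curves, mean ± SEM.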

HT-29 [2] = test: Cytotoxicity against human HT-29 cells assessed as cell death incubated for 72 hrs by flow cytometry based Annexin V/7-AAD assay; assay type: functional; details: read-out: LC50 (the source's name); in short: as §2
KG-1a [3] = test: Cytotoxicity against human KG-1a cells assessed as cell death incubated for 72 hrs by flow cytometry based Annexin V/7-AAD assay; assay type: functional; in short: as §2
[4] = Prodrug activation assessed as carboxypeptidase Y-mediated metabolite C release measured upto 120 mins by NMR analysis; assay type: ADME; details: saccharomyces cerevisiae, 2 h
In short: (§3)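 ProTide (3.5 mg) in acetone-d6 with Trizma buffer pH 7.6. Control 31P NMR taken, then carboxypeptidase Y (0.1 mg in Trizma) added. 31P NMR spectra (202 MHz, 25°C) collected with 64 scans every 7 min. Parent and metabolite A/C fractions followed by peak integration over time.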

[5] = Prodrug activation assessed as carboxypeptidase Y-mediated metabolite A release measured upto 120 mins by NMR analysis; assay type: ADME; details: saccharomyces cerevisiae, 2 h; in short: as §3
MIA PaCa-2 = test: Cytotoxicity against human MIA PaCa-2 cells assessed as cell death incubated for 72 hrs by MTS assay; assay type: functional; details: read-out: LC50 (the source's name); in short: as §1
[6] = Metabolic stability in cryopreserved human hepatocytes assessed as parent compound remaining at 1 uM for 60 mins by HPLC-MS/MS analysis; assay type: ADME, cell-based, Hepatocyte
In short: (§4)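 Pooled cryopreserved human hepatocytes thawed, washed and resuspended in Krebs-Henseleit buffer pH 7.3. Compound at 1 μM final, incubated 0 and 60 min at 37°C/5% CO2. Quenched with acetonitrile, centrifuged; supernatant analysed by HPLC-MS/MS.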

[7] = Stability in human plasma assessed as half life; assay type: ADME, cell-free; details: time <=24 hrs
KG-1a [8] = test: Potency index, ratio of FUDR LC50 to test compound LC50 for human KG-1a cells incubated for 72 hrs by flow cytometry using Annexin V/7-AAD assay; assay type: functional
In short: (§5)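 Annexin V/7-AAD flow cytometry after 72 h exposure at 37°C, 5% CO2, drug-free controls included, triplicate. LC50 by non-linear regression. Index is reference nucleoside LC50 (5-FU for HT-29, FUDR for KG1a) divided by test compound LC50.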

MDA-MB-231 = test: Cytotoxicity against human MDA-MB-231 cells incubated for 72 hrs by flow cytometry using Annexin V/7-AAD assay; assay type: functional; details: read-out: LC50 (the source's name); in short: as §2
SW-620 [9] = test: Cytotoxicity against human SW-620 cells assessed as cell death incubated for 72 hrs by MTS assay; assay type: functional; details: read-out: LC50 (the source's name); in short: as §1
[10] = Metabolic stability in cryopreserved human hepatocytes assessed as half life at 1 uM for 60 mins by HPLC-MS/MS analysis; assay type: ADME, cell-based, Hepatocyte; details: for t1/2: hepatocytes, 1 h, 1 µM; in short: as §4
HCT-116 = test: Cytotoxicity against human HCT-116 cells assessed as cell death incubated for 72 hrs by flow cytometry based Annexin V/7-AAD assay; assay type: functional; details: read-out: LC50 (the source's name); in short: as §2
KG-1a [11] = test: Cytotoxicity against human KG-1a cells assessed as reduction in leukemic stem cells fraction at >= 0.07 uM after 48 hrs by FACS assay; assay type: functional, cell-based; details: dose microM >=0.07, time 48.0 hrs
In short: (§6)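 KG1a AML cells were kept in RPMI with 20% foetal calf serum and penicillin/streptomycin, then exposed to a wide concentration range of each nucleoside or ProTide. Cells were stained with anti-CD34 (FITC) and anti-CD38 (PE) and read by flow cytometry. The CD34⁺/CD38⁻ stem-cell subset was expressed as a percentage of viable cells. Results are the mean ±SEM of five independent experiments.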

HT-29 [12] = test: Potency index, ratio of 5-FU LC50 to test compound LC50 for human HT-29 cells for 72 hrs by flow cytometry using Annexin V/7-AAD assay; assay type: functional; in short: as §5
[13] = Prodrug activation assessed as carboxypeptidase Y-mediated metabolite A release measured within 10 mins by NMR analysis; assay type: ADME; details: saccharomyces cerevisiae; in short: as §3
SW-620 [14] = test: Potency index, ratio of 5-FU LC50 to test compound LC50 for human SW-620 cells incubated for 72 hrs by MTS assay; assay type: functional
In short: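 SW620 MTS assay: 72 h exposure to 9 serial 3.16-fold dilutions from 198 μM, MTS 4 h at 37°C, absorbance read, duplicate. LC50 from curve fit; index is 5-FU LC50 divided by test compound LC50.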

[15] = Prodrug activation assessed as carboxypeptidase Y-mediated metabolism by measuring compound remaining within 10 mins by NMR analysis; assay type: ADME; details: saccharomyces cerevisiae; in short: as §3
KG-1a [16] = test: Cytotoxicity against human KG-1a cells assessed as reduction in leukemic stem cells fraction up to 5 uM measured after 48 hrs by FACS assay; assay type: functional, cell-based; details: dose microM <=5, time 48.0 hrs
KG-1a [17] = test: Cytotoxicity against human KG-1a cells assessed as viable cells at 0.5 uM for 48 hrs by FITC-PE analysis (reference value: 3.9%); assay type: functional; in short: as §6
KG-1a [18] = test: Cytotoxicity against human KG-1a cells assessed as viable cells at 0.25 uM for 48 hrs by FITC-PE analysis (reference value: 3.9 to 4%); assay type: functional; in short: as §6
[19] = Drug uptake in human KG-1a cell leukemic stem cells fraction assessed as intracellular accumulation at 1 uM treated for 1 hr by mass spectrometry analysis; assay type: ADME
In short: (§7)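 KG1a cells (5×10^6, DMEM + 10% FCS) exposed to 1 μM compound for 1 h, harvested, then FACS-sorted into CD34+/CD38− LSC and CD34+/CD38+ bulk fractions. Pellets lysed; intracellular triphosphate quantified by mass spectrometry against a nucleoside standard curve. Five independent experiments in triplicate, mean ± SEM.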

[20] = Drug uptake in human KG-1a cell bulk tumor fraction assessed as intracellular accumulation at 1 uM treated for 1 hr by mass spectrometry analysis; assay type: ADME; in short: as §7
KG-1a [21] = test: Cytotoxicity against human KG-1a cells assessed as viable cells at 1 uM for 48 hrs by FITC-PE analysis (reference value: 3.9 to 4%); assay type: functional; in short: as §6
KG-1a [22] = test: Cytotoxicity against human KG-1a cells assessed as reduction in leukemic stem cells fraction up to 2.5 uM measured after 48 hrs by FACS assay; assay type: functional, cell-based; details: dose microM <=2.5, time 48.0 hrs; in short: as §6

SMILES: C[C@H](N[P@@](=O)(OC[C@H]1O[C@@H](n2ccc(N)nc2=O)C(F)(F)[C@@H]1O)Oc1ccccc1)C(=O)OCc1ccccc1
- Activity (KG-1a [1]): Active
- CC50 (BXPC-3): 1290 nM
- CC50 (LNCaP): 3400 nM
- CC50 (HT-29 [2]; Homo sapiens, HT-29, 72 h): 1000 nM
- LC50 (KG-1a [3]): 250 nM
- Drug metabolism [4]: Metabolite_Detected
- Drug metabolism [5]: Metabolite_Notdetected
- CC50 (MIA PaCa-2): 190 nM

SMILES: C[C@H](N[P@](=O)(OC[C@H]1O[C@@H](n2ccc(N)nc2=O)C(F)(F)[C@@H]1O)Oc1ccccc1)C(=O)OCc1ccccc1
- Activity (KG-1a [1]): Active
- CC50 (BXPC-3): 2440 nM
- CC50 (LNCaP): 2600 nM
- CC50 (HT-29 [2]; Homo sapiens, HT-29, 72 h): 1500 nM
- LC50 (KG-1a [3]): 310 nM
- CC50 (MIA PaCa-2): 30 nM

SMILES: C[C@H](NP(=O)(OC[C@H]1O[C@@H](n2cc(F)c(=O)[nH]c2=O)C[C@@H]1O)Oc1cccc2ccccc12)C(=O)OCc1ccccc1 (stereo in doubt; form 1) [FOSIFLOXURIDINE NAFALBENAMIDE]
- remaining at 1 h, 1 µM ([6]; cryopreserved hepatocytes, read-out: Stability): 30%
- half-life [7]: 582 min
- RatioLC50 (KG-1a [8]): 23
- CC50 (MDA-MB-231; Homo sapiens, MDA-MB-231, 72 h): 2800 nM
- CC50 (SW-620 [9]; Homo sapiens, SW-620, 72 h): 1840 nM
- half-life at 1 µM ([10]; cryopreserved hepatocytes): 34 min
- CC50 (HCT-116; Homo sapiens, HCT-116, 72 h): 3100 nM
- CC50 (HT-29 [2]; Homo sapiens, HT-29, 72 h): 1700 nM
- LC50 (KG-1a [3]; 72 h): 53 nM

SMILES: C[C@H](NP(=O)(OC[C@H]1O[C@@H](n2cc(F)c(=O)[nH]c2=O)C[C@@H]1O)Oc1cccc2ccccc12)C(=O)OCc1ccccc1 (stereo in doubt; form 2)
- Activity (KG-1a [11]): Active

SMILES: C[C@H](NP(=O)(OC[C@H]1O[C@@H](n2cc(F)c(=O)[nH]c2=O)C[C@@H]1O)Oc1cccc2ccccc12)C(=O)OCc1ccccc1 (stereo in doubt; form 2) [FOSIFLOXURIDINE NAFALBENAMIDE]
- Stability ([6]; hepatocytes, 1 h, 1 µM): 40%
- RatioLC50 (HT-29 [12]): 13
- CC50 (MDA-MB-231; 72 h): 3600 nM
- Drug metabolism [13]: Metabolite_Detected
- CC50 (SW-620 [9]; 72 h): 2370 nM
- t1/2 [10]: 53 min
- CC50 (HCT-116; 72 h): 4300 nM
- CC50 (HT-29 [2]; 72 h): 2100 nM
- LC50 (KG-1a [3]; 72 h): 52 nM

SMILES: C[C@H](NP(=O)(OC[C@H]1O[C@@H](n2cc(F)c(=O)[nH]c2=O)C[C@@H]1O)Oc1cccc2ccccc12)C(=O)OCc1ccccc1 (stereo in doubt; form 3)
- Activity (KG-1a [11]): Active

SMILES: C[C@H](NP(=O)(OC[C@H]1O[C@@H](n2cc(F)c(=O)[nH]c2=O)C[C@@H]1O)Oc1cccc2ccccc12)C(=O)OCc1ccccc1 (stereo in doubt; form 3) [FOSIFLOXURIDINE NAFALBENAMIDE]
- CC50 (MDA-MB-231; 72 h): 2500 nM
- CC50 (SW-620 [9]; 72 h): 1460 nM
- t1/2 [10]: 47 min
- CC50 (HCT-116; 72 h): 2600 nM
- RatioLC50 (SW-620 [14]): 4
- CC50 (HT-29 [2]; 72 h): 1500 nM
- LC50 (KG-1a [3]; 72 h): 55 nM
- Activity [15]: 28%

SMILES: O=c1[nH]cc(F)c(=O)[nH]1 [FLUOROURACIL]
- half-life [7]: 8 min
- CC50 (MDA-MB-231; Homo sapiens, MDA-MB-231, 72 h): 12600 nM
- CC50 (SW-620 [9]; Homo sapiens, SW-620, 72 h): 7980 nM
- CC50 (HCT-116; Homo sapiens, HCT-116, 72 h): 3700 nM
- Activity (KG-1a [16]): inactive
- CC50 (HT-29 [2]; Homo sapiens, HT-29, 72 h): 5500 nM
- LC50 (KG-1a [3]): 1400 nM

SMILES: C[C@H](NP(=O)(OC[C@H]1O[C@@H](n2ccc(N)nc2=O)C(F)(F)[C@@H]1O)Oc1ccccc1)C(=O)OCc1ccccc1 (some centres undefined) [FOSGEMCITABINE PALABENAMIDE]
- Activity (KG-1a [17]): 2.5%
- half-life [7]: 498 min
- Activity (KG-1a [18]): 2.7%
- CC50 (BXPC-3): 2290 nM
- CC50 (LNCaP): 3100 nM
- CC50 (HT-29 [2]; Homo sapiens, HT-29, 72 h): 1300 nM
- LC50 (KG-1a [3]): 280 nM
- Drug uptake [19]: Active
- CC50 (MIA PaCa-2): 100 nM
- Drug uptake [20]: Active
- Activity (KG-1a [21]): 1.9%

SMILES: Nc1ccn([C@@H]2O[C@H](CO)[C@@H](O)C2(F)F)c(=O)n1 [GEMCITABINE]
- Activity (KG-1a [22]): inactive
- Activity (KG-1a [17]): 3.9%
- Activity (KG-1a [18]): 4.1%
- CC50 (BXPC-3): 740 nM
- CC50 (LNCaP): 2800 nM
- CC50 (HT-29 [2]; Homo sapiens, HT-29, 72 h): 700 nM
- LC50 (KG-1a [3]): 1800 nM
- CC50 (MIA PaCa-2): 10 nM
- Activity (KG-1a [21]): 3.8%
